# KCNQ1 inh = inhibitors of human KCNQ1 potassium channel; P51787; CHO-K1 KCNQ1, FluxOR thallium flux fluorescence; active compounds read high; B-score at 10 µM; actives 1.3% (n = 310,000); AID 2642;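 active means compounds whose thallium flux B-score, printed positive for inhibition, exceeds three library SD while starting fluorescence stays within three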;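 further: channel opened by potassium depolarization with thallium stimulus after 20 min compound exposure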
# KCNQ1 act = human KCNQ1 channel potentiation or activation; CHO-K1 KCNQ1, thallium flux FluxOR fluorescence; active compounds read high; B-score at 10 µM; actives 0.35% (n = 310,000); AID 2648;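 active means fluorescence ratio B-score, a plate-corrected score, at least three library SD, with initial intensity B-score within 5 SD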
#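 Doses: Single concentration per compound, DMSO matched to controls | Test system: KCNQ1-transfected CHO-K1 cells | Timing: 90 min dye loading and 20 min compound exposure, both at room temperature | Measured by: Kinetic FluxOR thallium fluorescence, 10-s 1-Hz baseline, 110-s post-stimulus read | Medium: Assay buffer with matched DMSO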
# hERG rescue = shields human hERG channel from block by proarrhythmic agents. AID 1511. actives 0.51% (n = 310,000). CHO-hERG, FluxOR thallium flux, dofetilide IC70 present. Q12809. activation (rescue from dofetilide block), less the hit threshold, % at 10 µM;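 active means activation above the mean of controls blocked by dofetilide plus 5 SD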;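 further: thallium influx through hERG after potassium depolarization seen as dye fluorescence rise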
# Cl transport mod = KCC2 (human) Cl- transport modulation; KCC2 cells, thallium flux FluoZin-2 fluorescence; B-score of Tl+ flux slope (higher = more flux/activation; lower = inhibition) at 10 µM; actives 2.2% (n = 190,000); AID 1456; Q9H2X9;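 active means thallium flux slope and its plate-corrected score both differing from the plate sample mean at a set confidence after two filtering rounds, in either direction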;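 further: slope of fluorescence scaled to starting intensity during 10 to 20 s after thallium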
# KCNK9 block = blocks the human KCNK9 two-pore domain potassium channel | B-score at 10 µM | Q9NPC2 | actives 1.2% (n = 310,000) | HEK293 KCNK9, FluxOR thallium flux fluorescence; active compounds read low;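 active means ratio B-score over 3 SD below the library mean, with starting fluorescence within 5 SD of its mean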;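 further: negative B-score means less thallium flux so channel inhibition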
# Target sequence (Q9NPC2 whole entry, looked up, the tested form may be a part): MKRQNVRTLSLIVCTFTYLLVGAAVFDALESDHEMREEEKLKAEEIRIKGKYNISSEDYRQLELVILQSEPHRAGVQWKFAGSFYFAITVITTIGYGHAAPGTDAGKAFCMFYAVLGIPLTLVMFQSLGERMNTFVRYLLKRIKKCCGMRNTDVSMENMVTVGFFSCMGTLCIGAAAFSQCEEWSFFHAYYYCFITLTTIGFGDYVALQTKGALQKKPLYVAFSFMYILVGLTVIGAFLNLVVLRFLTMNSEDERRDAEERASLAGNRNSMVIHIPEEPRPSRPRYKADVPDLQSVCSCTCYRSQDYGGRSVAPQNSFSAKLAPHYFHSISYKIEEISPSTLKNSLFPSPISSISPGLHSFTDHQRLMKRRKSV
# KCNK3 block = human KCNK3 channel inhibition, primary screen. CHO-KCNK3 thallium flux, FluxOR fluorescence; active compounds read low. B-score at 10 µM. actives 0.84% (n = 340,000). AID 602410;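 active means B-score under library mean minus 4 SD, starting fluorescence ratio at most library mean plus 5 SD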;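 further: more negative B-score means stronger inhibition of thallium flux through KCNK3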
# KCNK9 block conf = human KCNK9 inhibitor confirmation; shares compounds with KCNK9 block; HEK293 KCNK9 cells, FluxOR thallium flux fluorescence; inhibition, % at 10 µM; actives 43% (n = 4,900); AID 492992;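 active means thallium signal inhibited by more than 5 SD of the compound-free buffer control wells, on both duplicate plates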
# Kir2-1 spec = mouse Kir2.1 off-target activity of KCNK9 modulators; shares compounds with KCNK9 block; Kir2.1 cells, FluxOR thallium flux fluorescence; inhibition, % at 10 µM; actives 4% (n = 4,900); AID 492993;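 active means thallium signal drop more than 5 SD beyond the mean of the no-compound control wells, seen in both duplicate plates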;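 further: signal is fluorescence rise after thallium addition divided by baseline fluorescence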
# HEK293 Tl ctr = second check of KCNK9 modulator effects in non-induced HEK293 cells; inhibition, % at 10 µM; shares compounds with KCNK9 block; actives 40% (n = 4,900); AID 492997; FluxOR thallium flux;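 active means thallium signal drop beyond 5 SD of the untreated control mean, on both duplicate plates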
# KCNK3 inh conf = confirmation of human KCNK3 two-pore domain potassium channel inhibitors. shares compounds with KCNK3 block. ratio percent of control, % at 10 µM. CHO-KCNK3 thallium flux, FluxOR fluorescence; 0% buffer, 100% carvedilol maximal block. actives 99% (n = 2,400);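 active means ratio percent of control, averaged over triplicates, above buffer control mean plus 5 SD, cut at about 64% in these data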;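 further: ratio is the fluorescence rise from min to max over baseline after thallium stimulus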
# KCNK3 noninduced = KCNK3 inhibitor counter-screen hit in non-induced cells; shares compounds with KCNK3 block; non-induced KCNK3 parental cells, FluxOR thallium flux; active compounds read low; thallium flux ratio (lower = more inhibition) at 10 µM; actives 40% (n = 2,400); AID 651747;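 active means thallium flux ratio, averaged over three wells, more than 5 SD below the buffer control mean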;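 further: host cells are CHO cells without KCNK3 induction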
# A number is an active result; - = inactive; . = no result shown. This is a sample that favours compounds with a hit; in the whole collection about 4.1% have one here.
SMILES,KCNQ1 inh,KCNQ1 act,hERG rescue,Cl transport mod,KCNK9 block,KCNK3 block,KCNK9 block conf,Kir2-1 spec,HEK293 Tl ctr,KCNK3 inh conf,KCNK3 noninduced
COc1ccc2cc(C3=CCCC3(C)C(=O)O)ccc2c1 (stereo not drawn),.,.,.,.,.,-,.,.,.,.,.
CC(C)Nc1nc(NC(C)C)nc(SCCOC(=O)Nc2ccc(Cl)cc2Cl)n1,-,-,-,-,-,-,-,-,-,.,.
COc1ccccc1N(CC(=O)NCCSCc1cccc(C)c1)S(=O)(=O)c1ccccc1,9,-,-,.,-16.3,-12.6,48.0%,-,28.0%,104.7,-
O=C(COC(=O)c1nc(Cl)c(Cl)c(Cl)c1Cl)NCc1ccccc1,.,.,.,.,.,-,.,.,.,.,.
CCOc1ccc(S(=O)(=O)Nc2cc(C)ccn2)c2ccccc12,-,-,-,-,-,-,-,-,-,.,.
Cc1c(N=C2N=C(NC(=O)c3cccs3)c3ccccc32)c(=O)n(-c2ccccc2)n1C,-,-,-,-,-9.17,-9.92,56.0%,-,56.0%,141.3,0.101
Cc1cccc(Nc2nc(C)nc3c2oc2ccccc23)c1,-,-,-,.,-8.83,-9.01,29.5%,-,25.5%,116.3,-
CC(C)OC(=O)COc1ccc(-c2ccccc2)cc1,-,-,-,-,-9.24,-11.1,-,-,-,96.7,-
Cc1cc(C)c2cc(CN(CC3CCCO3)C(=S)NCc3ccco3)c(=O)[nH]c2c1 (stereo not drawn),-,-,-,-,-9.46,-9.78,29.0%,-,33.0%,112.7,-
CN(C)Cc1c(O)ccc2[nH]cnc12,-,-,-,-,-,-10.3,.,.,.,79.7,-
Cc1[nH]c2ccc(F)cc2c1CCN(Cc1cccnc1)C(=S)Nc1ccc(F)cc1,-,-,-,-,-9.63,-9.47,-,-,26.5%,103.3,-
O=C(N/N=C/c1ccccc1)c1sccc1OCc1ccc(F)cc1,-,-,-,.,-15.2,-9.5,65.0%,-,41.0%,108.7,-
CCCCCCCCn1c2c(c(=N)c3ccccc31)CCC2,11,-,-,-,-16.1,-,51.0%,83.0%,-,139.7,0.139
Nc1nc(C(c2ccccc2)c2ccccc2)cs1,-,-,-,.,-,-,.,.,.,.,.
COc1ccc(/C=C/C(=O)Oc2ccc(C)c(C)c2)cc1OC,-,-,-,-,-,-,-,-,-,.,.
C[C@H](NC(=O)c1ccco1)C(=O)OCC(=O)N1CC(=O)Nc2ccccc21,.,.,.,.,.,-,.,.,.,.,.
COc1ccc2[nH]c(C)c(CCN(Cc3cccs3)C(=S)Nc3ccccc3)c2c1,-,-,-,-,-11.1,-12.6,37.5%,-,34.5%,130.0,0.134
CCOc1cccc(CN2CCN(c3cccc(C(F)(F)F)c3)CC2)c1O,-,-,-,-,-,-,-,-,-,.,.
O=C(N/N=C/c1ccco1)c1cc([N+](=O)[O-])cc([N+](=O)[O-])c1,-,-,-,-,-,-,.,.,.,.,.
CC(OC(=O)c1cc(S(=O)(=O)N2CCOCC2)ccc1F)C(=O)NCc1ccc2c(c1)OCO2 (stereo not drawn),-,-,-,.,-,-,.,.,.,.,.
CCN(CC)c1ccc(/C=N/N2CCN(Cc3ccccc3)CC2)c(O)c1,-,-,-,-,-,-,-,-,-,.,.
Cc1cccc(C(=O)NC(=S)Nc2cccc3nc(C)ccc23)c1,-,-,-,.,-,-,-,-,-,.,.
COc1ccccc1N1CCN(C(=O)c2sc3ncnc(N4CCN(c5ccccn5)CC4)c3c2C)CC1,-,-,-,.,-,-,.,.,.,.,.
COC(=O)C1=C(C)N=C2SC(C#N)=C(N)N2C1c1ccc(OCc2ccccc2)cc1 (stereo not drawn),-,-,-,-,-16.6,-9.91,74.0%,-,52.0%,96.7,0.149
COc1cc(NC(=O)CN2C(=O)COc3ccc(S(=O)(=O)N4CCCC4)cc32)cc(OC)c1,-,-,-,.,-11.4,-11.4,52.0%,-,29.5%,105.3,-
SMILES,KCNQ1 inh,KCNQ1 act,hERG rescue,Cl transport mod,KCNK9 block,KCNK3 block,KCNK9 block conf,Kir2-1 spec,HEK293 Tl ctr,KCNK3 inh conf,KCNK3 noninduced
CCN(CC)C(=O)CSc1nc2sc3c(c2c(=O)n1-c1ccc(C)cc1)CC(C)(C)SC3,-,-,-,-,-,-17.3,-,-,25.5%,120.7,0.14
COc1ccc(C(=O)/C=C/NCc2ccc(C)cc2)cc1,-,-,-,.,-,-,-,-,-,.,.
Cc1nc(SC(C)C(=O)NC2CCCC2)c2ccccc2n1 (stereo not drawn),.,.,.,.,.,-,.,.,.,.,.
COc1cccc(CNCC(O)(c2ccc(Cl)cc2)c2ccc(Cl)cc2)c1,7,-,-,.,-13.4,-,-,-,38.0%,139.3,0.154
Cc1ccc(O)c(C(=O)c2cnc3c(c2)COc2ccc(C)cc2-3)c1,-,-,-,-,-13.4,-,72.5%,-,39.5%,113.0,-
Cc1ccc(Cl)cc1N1CCN(Cc2cc3c(cc2O)CCC3)CC1,-,-,-,-,-,-,-,-,-,.,.
COc1ccccc1/C=N/NC(=O)c1cc2c(ccc3ccccc32)o1,-,-,-,.,-,-12.2,.,.,.,85.3,-
CCC1=NN2C(=N)/C(=C\c3cccn3-c3ccc(OC)cc3)C(=O)N=C2S1,-,-,-,-,-,-,.,.,.,.,.
COc1ccccc1/C=C(/CC(=O)NCc1ccc2c(c1)OCO2)c1nc2ccccc2s1,-,-,-,-,-11.7,-9.31,56.5%,-,29.0%,125.0,0.141
CCOC(=O)c1ccc(N2C(=O)c3n[nH]c(-c4ccco4)c3C2c2ccc([N+](=O)[O-])cc2)cc1 (stereo not drawn),-,-,-,-,-8.33,-9.77,55.5%,-,42.0%,138.3,0.106
O=C/C(=C\Nc1ccccn1)c1nc2cc(Cl)ccc2o1,-,-,-,-,-8.46,-,35.0%,-,-,114.3,-
